We go through twelve compounds from ChEMBL document CHEMBL1155733, “Flavonoid, iridoid, and lignan glycosides from Putoria calabrica” (J Nat Prod, 2001).

Active and inactive are the calls of the source. The calls are words filed in the database; no cut-off is given here.

Assay [1] is filed under the species Homo sapiens. Briefly: Antioxidant activity assessed as radical scavenging activity in FMLP-stimulated human PMNC up to 30 uM by chemiluminescence assay. It is filed as functional. In a few lines:
(§1)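 Human PMNs in HBSS (5 × 10⁶ cells/ml) preincubated 30 min at 37 °C with luminol (0.2 mM, as added) and test solution (ethanol stock diluted in HBSS). Stimulated with FMLP (0.5 μM, as added). Luminol-enhanced chemiluminescence recorded in cpm for 15 min at 37 °C. Area under the curve expressed as % of compound-free control; five measurements per concentration, averaged. Quercetin served as positive control.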

A short description of assay [2]: Antioxidant activity assessed as radical scavenging activity in FMLP-stimulated human PMNC by chemiluminescence assay. The class given is functional. In short, it runs like this: as §1

Turning to `CC(=O)OCC1=C[C@H](O)[C@@H]2C(C(=O)O)=CO[C@@H](O[C@H]3O[C@@H](CO)[C@H](O)[C@@H](O)[C@@H]3O)[C@H]12`, in assay [1], the result was inactive. On the same count and under the same terms, under `O=C(O)C1=CO[C@@H](O[C@@H]2O[C@H](CO)[C@@H](O)[C@H](O)[C@H]2O)[C@@H]2C(CO)=CC[C@H]12` stands “inactive”; under `CC(=O)OCC1=C[C@@H]2OC(=O)C3=CO[C@@H](O[C@@H]4O[C@H](CO)[C@@H](O)[C@H](O)[C@H]4O)[C@H]1[C@@H]32`, “inactive”. On the same count and under the same terms, to `CSC(=O)OCC1=C[C@@H]2OC(=O)C3=CO[C@@H](O[C@@H]4O[C@H](CO)[C@@H](O)[C@H](O)[C@H]4O)[C@H]1[C@@H]32` belongs “inactive”.

As to `C[C@@H]1O[C@@H](O[C@H]2[C@H](Oc3c(-c4ccc(O)c(O)c4)oc4cc(O[C@@H]5O[C@H](CO)[C@@H](O)[C@H](O)[C@H]5O)cc(O)c4c3=O)OC[C@H](O)[C@@H]2O)[C@H](O)[C@H](O)[C@H]1OC(=O)/C=C/c1ccc(O)c(O)c1` [CALABRICOSIDE B], the IC50 in assay [2] came to 300 nM.

In the case of `COc1cc(C[C@H]2CO[C@@H](c3ccc(O[C@@H]4O[C@H](CO)[C@@H](O)[C@H](O)[C@H]4O)c(OC)c3)[C@H]2CO)ccc1O[C@@H]1O[C@H](CO)[C@@H](O)[C@H](O)[C@H]1O`, the result in assay [1] was inactive. On the same count and under the same terms, to `O=C(O)C1=CO[C@@H](O[C@@H]2O[C@H](CO)[C@@H](O)[C@H](O)[C@H]2O)[C@@H]2C(CO)=C[C@@H](O)[C@H]12` belongs “inactive”; to `CSC(=O)OCC1=C[C@H](O)[C@H]2C(C(=O)O)=CO[C@@H](O[C@@H]3O[C@@H](CO)[C@@H](O)[C@@H](O)[C@H]3O)[C@H]12`, “inactive”. For `C[C@@H]1O[C@@H](O[C@H]2[C@H](Oc3c(-c4ccc(O)c(O)c4)oc4cc(O[C@@H]5O[C@H](CO)[C@@H](O)[C@H](O)[C@H]5O)cc(O)c4c3=O)OC[C@H](O)[C@@H]2O)[C@H](O)[C@H](O)[C@H]1O` [CALABRICOSIDE A], in assay [2], the 50% inhibitory concentration (IC50) amounted to 250 nM. As for `COc1cc([C@H]2OC[C@H]3[C@@H]2CO[C@@H]3c2cc(OC)c(O[C@@H]3O[C@H](CO)[C@@H](O)[C@H](O)[C@H]3O)c(OC)c2)cc(OC)c1O[C@@H]1O[C@H](CO)[C@@H](O)[C@H](O)[C@H]1O`, the outcome in assay [1] was inactive.

Turning to `O=C1O[C@H]2C=C(CO)[C@H]3[C@H](O[C@@H]4O[C@H](CO)[C@@H](O)[C@H](O)[C@H]4O)OC=C1[C@H]32`, the result in assay [1] was inactive. Regarding `O=c1c(O)c(-c2ccc(O)c(O)c2)oc2cc(O)cc(O)c12` [QUERCETIN], the IC50 in assay [2] stood at 500 nM.
